Rows were chosen to be rich in hits. Some 3% of all compounds tested hit in one or more screens of this group.
PKD1 inh – blocks activity of human protein kinase D1; Q15139; PKD1 kinase fluorescence polarization assay; inhibition, % (no concentration beside the values); 0.056% of 200,000 active; AID 797; in the data active = inhibition above about 50%
ROMK primary – human ROMK K+ channel modulation, primary screen; P48048; Tet-inducible ROMK, thallium flux fluorescence; actives lie on both sides; B-score at 10 µM; 2% of 130,000 active;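 active = signal ratio slope over the read window, or its plate-corrected B-score, at least 3 SD from the plate mean, either direction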;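 also: B-score of the F/F0 ratio slope over 7 to 12 s after thallium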
Target sequence (P48048 whole entry, looked up): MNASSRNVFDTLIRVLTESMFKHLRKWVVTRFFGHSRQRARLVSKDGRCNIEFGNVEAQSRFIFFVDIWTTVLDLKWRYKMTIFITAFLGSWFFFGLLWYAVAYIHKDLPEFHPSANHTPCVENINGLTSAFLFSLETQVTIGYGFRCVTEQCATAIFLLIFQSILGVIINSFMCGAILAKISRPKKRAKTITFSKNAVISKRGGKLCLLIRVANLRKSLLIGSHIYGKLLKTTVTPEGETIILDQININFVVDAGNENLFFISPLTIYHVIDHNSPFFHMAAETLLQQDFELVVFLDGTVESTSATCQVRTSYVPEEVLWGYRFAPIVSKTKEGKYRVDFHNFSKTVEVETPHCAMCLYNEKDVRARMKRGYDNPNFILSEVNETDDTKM
Rad51 HR inh – Rad51 (human) homologous recombination inhibition | inhibition, % at 10 µM | 0.085% of 200,000 active | AID 1385 | hRad51 DNA strand exchange, fluorescence dequenching | Q06609;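 active = inhibition above 40% at the single screening dose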;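 also: 0% = DMSO control wells and 100% = blanks with heterologous ssDNA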
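Material: Human Rad51 nucleoprotein filaments preassembled on unlabelled ssDNA | Also added: Labelled 47-mer dsDNA for strand exchange | Dosing: Single dose, 10 µM final compound | Schedule: 30-min compound preincubation and 15-min exchange, both room temperature | Technique: Fluorescence dequenching at 485/520 nm | Measure: Percent inhibition relative to plate controls and blanks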
Cl transport mod – modulators of human KCC2 chloride dependent transport; Q9H2X9; KCC2 cells, thallium flux FluoZin-2 fluorescence; B-score of Tl+ flux slope (higher = more flux/activation; lower = inhibition) at 10 µM; 2.2% of 190,000 active;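 active = thallium flux slope and its plate-corrected score both differing from the plate sample mean at a set confidence after two filtering rounds, in either direction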;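 also: slope of fluorescence scaled to starting intensity during 10 to 20 s after thallium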
KCC2 sec1 – KCC2 (human) modulation, secondary assay; shares compounds with Cl transport mod; HEK293-KCC2, thallium flux, FluoZin2 fluorescence; hits give high values; normalised thallium flux (F/F0 slope) at 10 µM; 15% of 3,700 active; AID 1713;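 active = thallium flux slope above the same plate's solvent-only control mean plus 3 SD; inconclusive = the two replicate wells disagree; inactive = no significant difference from solvent-only control wells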
KCC2 bumet counter – thallium flux despite bumetanide block in KCC2 cells, secondary assay 3 | 49% of 3,700 active | normalized thallium flux at 10 µM | HEK293-KCC2 + bumetanide/ouabain, thallium flux FluoZin2; hits give high values | AID 1714 | shares compounds with Cl transport mod;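 active = thallium entry rate above the same plate's blocked-transporter control wells by more than 3 SD; inconclusive = the two repeat wells disagree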;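 also: raw slope of fluorescence over initial fluorescence between 10 and 20 s after thallium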
KCC2 sec2 – KCC2 (human) modulation, second secondary assay; shares compounds with Cl transport mod; HEK293-KCC2, thallium flux FluoZin2 fluorescence; actives lie on both sides; F/F0 rise rate, 10–20 s post-thallium; normalized thallium flux at 10 µM; 23% of 3,700 active; AID 1715;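 active = thallium flux slope more than 3 SD above or below the plate's solvent-only control mean, mostly below; inconclusive = the two repeat wells disagreed; inactive = no significant shift from solvent-only controls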;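 also: raw slope with 0.1% DMSO as baseline and bumetanide as block control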
HEK293 Tl flux – parental HEK flux effect, counter-screen; thallium flux rate (normalised fluorescence) at 10 µM; shares compounds with Cl transport mod; 46% of 3,700 active; HEK293 parental cells, thallium flux FluoZin2, ouabain; baseline-ratio fluorescence slope, 10–20 s after thallium;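 active = thallium flux rate significantly above the same plate's solvent-only control wells, beyond their mean plus 3 SD; inconclusive = the two replicate wells gave conflicting results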
KCC2 ouabain – confirmation of human KCC2 modulators with ouabain; shares compounds with Cl transport mod; HEK293-KCC2, thallium flux FluoZin2 fluorescence; bidirectional: low = inhibitor, high = activator; raw Tl+ flux slope (below DMSO = inhibition, above = activation) at 10 µM; 48% of 3,700 active; AID 1717;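 active = thallium flux slope beyond 3 SD from same-plate DMSO control mean in most replicates, usually higher, sometimes lower; inconclusive = repeat tests gave conflicting results; inactive = no significant difference from controls in most replicates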;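 also: slope of initial-normalized fluorescence between seconds 10 and 20 after thallium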
HEK counter2 – counter-screen for KCC2 modulators: effect in parental HEK293 cells; shares compounds with Cl transport mod; thallium flux FluoZin-2 fluorescence slope; thallium flux slope at 10 µM; 33% of 3,700 active; AID 1718;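 active = thallium flux slope above the same plate's solvent-control mean plus 3 SD in both duplicate wells; inconclusive = duplicate wells that disagreed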;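 also: run without ouabain in cells lacking the KCC2 cotransporter; slope of fluorescence scaled to its starting value between 10 and 20 s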
Active calls of the source: *; u = inconclusive; x = not tested or not shown.

SMILES	PKD1 inh	ROMK primary	Rad51 HR inh	Cl transport mod	KCC2 sec1	KCC2 bumet counter	KCC2 sec2	HEK293 Tl flux	KCC2 ouabain	HEK counter2
CCc1cc(/C(Cc2ccccn2)=N\Nc2ccccc2)c(O)cc1O	4	0.17	-1	-1.3	x	x	x	x	x	x
CCc1ccc(S(=O)(=O)NC(=S)NC2CCCCC2)cc1	-2	-0.14	x	32*	0.026*	0.071*	u	0.05*	0.06*	0.018*
Cc1cc(C)cc(N(CC(=O)NC(C)(C)C)C(=O)CNC(=O)c2cccs2)c1	-5	0.064	2	0.081	x	x	x	x	x	x
CC1CCC2(CC1)C(Nc1cccc(Cl)c1)=NC(=S)N2CC#N (stereo not drawn)	3	-0.36	-3	19*	0.0097*	0.05*	0.055*	0.052*	0.045*	0.041*
CCOC(=O)N1CCN(S(=O)(=O)c2ccc(C(=O)Nc3ccc4c(c3)C(=O)NC4=O)cc2)CC1	-6	0.44	3	0.18	x	x	x	x	x	x
CCn1cc(C(=O)NCC(=O)OC)c2cc(OC)c(OC)cc2c1=O	-3	x	-6	0.8	x	x	x	x	x	x
O=C1C2Sc3[nH]c(=O)sc3C(c3ccccc3)C2C(=O)N1c1ccccc1 (stereo not drawn)	-3	x	4	-12*	u	0.0052	0.017*	0.0087	u	0.011
O=C(CSc1nnc(CNc2ccc(F)cc2)o1)N1CCN(C(=O)c2ccco2)CC1	-18	x	8	-0.63	x	x	x	x	x	x
S=c1[nH]c(-c2ccccc2)cn1/N=C/c1ccc(Br)cc1	-5	0.41	-8	54*	0.011*	0.04*	0.032	0.017*	0.048*	0.011*
Cc1ccc(N(CC(=O)NCCSc2ccccn2)S(=O)(=O)c2ccc(F)cc2)cc1	-4	-0.99	-8	-4.2*	0.0067	0.005	0.026*	0.0069	u	0.01
Cc1ccc(S(=O)(=O)NCC2CCC(C(=O)NCc3ccc4c(c3)OCO4)CC2)cc1 (stereo not drawn)	-4	-0.29	2	1.6	x	x	x	x	x	x
CC1(C)CN=C(N(Cc2ccccc2)C(=O)Nc2ccccc2)S1	-16	1.3	x	-0.023	x	x	x	x	x	x
CCc1cccc(C)c1NC(=O)CN(C)Cc1ccccc1F	-6	-0.98	-2	-0.071	x	x	x	x	x	x
COc1ccc2nc(N/C(N)=N/C(=S)Nc3cccc(C)c3)nc(C)c2c1	4	x	5	-0.21	x	x	x	x	x	x
CCOc1ccc2nc(NC(=O)Nc3ccccc3)sc2c1	-1	-0.58	-9	x	x	x	x	x	x	x
CCOC(=O)c1csc(N)c1-c1ccc([N+](=O)[O-])cc1	x	0.26	12	-0.38	x	x	x	x	x	x
COC(=O)c1ccc(CNC(=O)COC(=O)C23CC4CC(CC(C4)C2)C3)cc1	5	-0.97	x	0.23	x	x	x	x	x	x
Cc1ccc(NC(=S)NNC(=O)c2ccccc2OC(F)F)cc1	-10	x	x	8.4*	0.011	0.022*	0.033	0.018*	0.028*	0.013*
CCN(CC)CCN1C(=O)C(=O)/C(=C(/O)c2ccc(OC)cc2)C1c1ccco1 (stereo not drawn)	-8	1.1	x	8.7*	0.0061	0.0057*	0.031	u	0.02	u
C/C=N/NC(=O)CCNC(=O)c1ccccc1	-3	0.048	8	0.78	x	x	x	x	x	x
CC[n+]1oc(-c2ccccc2)cc1C	-7	0.15	-8	-1.6	x	x	x	x	x	x
C/C(=N\NC(=S)Nc1ccc(C)c(C)c1)c1ccc(N2CCOCC2)cc1	9	x	9	5*	0.011	0.033*	0.032	0.015*	0.023	0.011
